Experimental data gathered from unrelated publications.
Compare with care: the assays were run in different laboratories.
Read-out: DPPH scavenging

Compound	assay	conditions	inhibition
Oc1ccc(Br)cc1C=NCCN1CCOCC1	absorbance	40 µM	10.1%
CCN(O)N=Nc1ccc(S(=O)(=O)Nc2nccs2)cc1	absorbance	240 µg/mL	25.2%
COc1cc(C=CC(=O)CC(c2ccc(N(C)C)cc2)n2ccnc2)ccc1O (stereo not drawn)		100 µg/mL	73.5%
CCN(O)N=Nc1ccc(S(=O)(=O)Nc2cc(C)on2)cc1	absorbance	300 µg/mL	40.5%
Cc1ccc(C(C)C)cc1NC(=O)COC(=O)/C=C/c1ccccc1O		100 µg/mL	1.15%
COc1cc(C=CC(=O)CC(c2ccc([N+](=O)[O-])cc2)n2ccnc2)ccc1O (stereo not drawn)		12.5 µg/mL	37.1%
Cc1ccc(C(C)C)cc1NC(=O)COC(=O)/C=C/c1ccc(Cl)cc1		100 µg/mL	7.5%
O=C1O[C@H]([C@@H](O)CO)C(O)=C1O	absorbance	40 µM	41.6%
CCN(O)N=Nc1ccc(S(=O)(=O)Nc2onc(C)c2C)cc1	absorbance	60 µg/mL	10.9%
Cc1ccc(C(C)C)cc1NC(=O)COC(=O)c1ccc(O)cc1O		100 µg/mL	2.4%
COc1cc(C=Cc2cc(-c3ccc(N(C)C)cc3)nc(O)n2)ccc1O		12.5 µg/mL	39.4%
Cc1cc(NS(=O)(=O)c2ccc(N=NN(O)c3ccccc3)cc2)no1	absorbance	240 µg/mL	33.7%
O=C1O[C@H]([C@@H](O)CO)C(O)=C1O		25 µg/mL	57.2%
O=S(=O)(Nc1nccs1)c1ccc(N=NN(O)c2ccccc2)cc1	absorbance	180 µg/mL	34.2%
CC1(C)CC[C@]2(C(=O)O)CC[C@]3(C)C(=CC[C@@H]4[C@@]5(C)CC[C@H](O)C(C)(C)[C@@H]5CC[C@]43C)[C@@H]2C1		100 µg/mL	95.6%
COc1cc(C=Cc2cc(-c3ccccc3)nc(O)n2)ccc1O		25 µg/mL	50%
Cc1ccc(C(C)C)cc1NC(=O)COC(=O)c1ccc(O)cc1		100 µg/mL	1.7%
Cc1ccc(N(O)N=Nc2ccc(S(=O)(=O)Nc3cc(C)on3)cc2)cc1	absorbance	240 µg/mL	29.7%
